# PP1 inh – PP1-alpha phosphatase inhibitors, primary screen, counter-screen for PP5 inhibitor project, biochemical, fluorescence, OMFP substrate, single point; AID 2235, 2010; 320,000 tested, 0.9% active; inhibition, % at 6.7 µM; purified PP1alpha;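 active means inhibition above the mean inhibition of all tested compounds plus 3 SD, computed separately for each screening campaign, cut at about 15% in these data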
# ZTA DNA inh – counter-screen for EBNA-1 inhibitors: inhibitors of Epstein-Barr virus ZTA | 320,000 tested, 0.15% active | ZTA-DNA binding, fluorescence polarization | AID 2234 | P03206 | inhibition, % at 11 µM; in the data active means inhibition above about 33%
# HCV core dimer – inhibitors of HCV core protein dimerization, primary screen, biochemical, TR-FRET, high-throughput | TR-FRET GST/Flag-core106 dimerization, 1536-well | inhibition, % at 5 µM | 300,000 tested, 0.33% active;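 active means inhibition above the mean of all tested compounds plus 3 SD, set per screening campaign, cut at about 45% in these data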
#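 Material: Tagged HCV core106 pair (GST and Flag) | Amount: GST-core106 13.5 nM, Flag-core106 17 nM | Medium: KF-containing HEPES buffer, pH 7.45, DTT, CHAPS, BSA | Reagent: Eu donor and XL665 acceptor anti-tag antibodies | Schedule: 4 h at 22.5 °C | Technique: Time-resolved FRET, ex 340 nm, em 617 and 671 nm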
# NS3 helicase inh – inhibitors of HCV NS3 helicase, primary screen, biochemical, Cy5 molecular beacon fluorescence | 290,000 tested, 0.56% active | NS3 helicase DNA unwinding | inhibition, % at 10.9 µM | AID 1800, 2009;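 active means inhibition above the mean of all tested compounds plus 3 SD, set per campaign, cut at about 35% in these data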;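 further: 0% = DMSO wells and 100% = thioflavine S control wells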
#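 assay system = NS3 helicase fragment of HCV | buffer or medium = MOPS pH 6.5, MgCl2, DTT, Tween20, BSA | timing = 60 min unwinding reaction at 25 °C after ATP addition | signal = Cy5 beacon fluorescence read at start and 1 h | read-out basis = % inhibition of unwinding | control set = low DMSO, high thioflavine S at 110 µM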
# EBNA-1 inh – EBNA-1 DNA-binding inhibitors, primary screen, biochemical, fluorescence polarization; inhibition, % at 14.8 µM; 300,000 tested, 0.34% active; AID 1950, 2009; in the data active means inhibition above about 28%
# PP1 confirm – PP1 phosphatase inhibitors, confirmation, biochemical, fluorescence, OMFP substrate, triplicate; purified PP1alpha; AID 2358, 2010; shares compounds with PP1 inh; inhibition, % at 6.7 µM; 1,900 tested, 52% active;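 active means mean PP1 inhibition above a set limit taken from the earlier primary screen, cut at about 15% in these data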
# PP5 counter – PP5 phosphatase inhibition by PP1 hits, confirmation, counter-screen for PP1 inhibitor project, biochemical, fluorescence, triplicate | inhibition, % at 6.7 µM | AID 2360, 2010 | purified PP5c, OMFP fluorescence | shares compounds with PP1 inh | 1,900 tested, 4% active;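 active means mean PP5 inhibition over triplicate wells above about 9.5% taken from the earlier PP1 screen, limit read from the data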
# Target sequence (P53041 whole entry, looked up): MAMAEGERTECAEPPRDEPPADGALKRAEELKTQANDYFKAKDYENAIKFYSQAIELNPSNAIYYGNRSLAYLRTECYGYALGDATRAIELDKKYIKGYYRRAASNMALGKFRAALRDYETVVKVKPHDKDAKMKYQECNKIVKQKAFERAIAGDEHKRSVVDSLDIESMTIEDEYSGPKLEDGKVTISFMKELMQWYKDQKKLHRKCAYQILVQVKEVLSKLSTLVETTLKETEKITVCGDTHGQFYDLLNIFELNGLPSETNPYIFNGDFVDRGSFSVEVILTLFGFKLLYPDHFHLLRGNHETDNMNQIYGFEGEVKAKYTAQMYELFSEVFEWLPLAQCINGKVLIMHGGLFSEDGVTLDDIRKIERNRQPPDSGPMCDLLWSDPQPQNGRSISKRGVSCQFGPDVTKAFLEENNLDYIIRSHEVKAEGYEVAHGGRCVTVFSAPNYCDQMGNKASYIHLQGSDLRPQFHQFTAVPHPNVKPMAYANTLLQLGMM
# The depositor's hits bear a star; . = no result shown. Only some compounds are listed: those with a hit (about 1.9% of all), similar ones and a draw of the others.
SMILES,PP1 inh,ZTA DNA inh,HCV core dimer,NS3 helicase inh,EBNA-1 inh,PP1 confirm,PP5 counter
COc1ccc(-c2csc(NC(=O)c3ccccc3NS(=O)(=O)c3ccc(F)c(F)c3)n2)cc1,27.2*,12.0,22.4,5.1,10.3,24.2*,7.3
O=C(CC1S/C(=N/N=C/c2c[nH]c3ccc(OCc4ccccc4)cc23)NC1=O)Nc1ccccc1 (stereo not given),23.7*,-7.9,39.1,7.6,4.1,24.4*,-5.6
CC(C)C[C@H](NC(=O)c1nc[nH]c1C(=O)NCCCCCNC(=O)OC(C)(C)C)C(=O)OC(C)(C)C,16.3*,-35.9,-11.1,-25.3,-13.7,6.5,5.4
O=C1c2cccc3cccc(c23)C(=O)N1c1ccc2ncccc2c1,22.9*,31.2,6.5,4.9,14.2,5.8,-1.6
CCOc1ccc(NC(=S)N2CCN(S(=O)(=O)c3ccccc3)CC2)cc1,.,.,.,5.9,.,.,.
COCCN1C(=O)C(=O)/C(=C(/O)c2ccc(S(=O)(=O)N3CCOCC3)cc2)C1c1cccc(OC)c1 (stereo not given),-3.8,0.4,-3.0,12.0,-14.9,.,.
CCCCCCCCCCOC(=O)Cn1c(COc2cccc(C)c2)[n+](C)c2ccccc21,41.8*,9.6,-2.9,-54.8,-0.2,16.1*,3.9
O=C(N/N=C/c1ccc(O)cc1O)c1ccc(NC(=O)C2CCCCC2)cc1,50.0*,1.0,-3.5,-1.6,9.1,36.2*,-3.5
CCC1CCCCN1S(=O)(=O)c1ccc(C(=O)Nc2nnc(-c3ccccc3Cl)o2)cc1 (stereo not given),5.4,-5.1,3.3,7.6,-3.9,.,.
Cc1ccc(N=Nc2ccc(O)c(P(=O)(c3ccccc3)c3ccccc3)c2)cc1,18.5*,7.5,17.5,-0.7,-1.6,15.7*,-3.5
C=CCn1c(CCC(O)COCCCCC)n[nH]c1=S (stereo not given),-1.1,5.2,-6.3,5.3,-10.4,.,.
CCOC(=O)c1nn(-c2ccccc2C)c(=O)cc1OCC(=O)N1CCN(c2ccccc2)CC1,-5.1,-0.3,3.4,.,-4.4,.,.
C=CCNC(=S)N1CCN(c2cc3c(cc2F)c(=O)c(C(=O)O)cn3CC)CC1,19.7*,3.5,-1.0,-2.9,-5.0,8.5,-4.3
COc1ccc(S(=O)(=O)NCC(c2cccnc2)N2CCN(Cc3ccccc3)CC2)cc1C (stereo not given),-2.8,0.1,-4.9,-46.6,10.9,.,.
O=C(CCN1C(=O)/C(=C/c2ccc(F)cc2)SC1=S)N[C@@H](CO)Cc1ccccc1,0.8,-15.4,12.4,-6.5,-11.6,.,.
CCCCCCCCCCOC(=O)Cn1c(COc2ccc(OC)cc2)[n+](C)c2ccccc21,34.7*,-2.5,-3.7,-58.6,0.1,1.9,-1.0
Cc1ccc(Nc2cc(C)c3c(O)cccc3n2)cc1C,10.4,-10.2,-4.7,-42.3,-10.8,.,.
CCOc1cc(/C=N/N=C(N)N)ccc1OCc1ccc(Cl)cc1,18.7*,9.4,-1.7,-64.2,-4.4,11.4,-0.4
Cc1ccc(S(=O)(=O)N2[C@@H](c3ccc(Cl)cc3)C(C(=O)O)=CC[C@H]2c2ccc(Cl)c(Cl)c2)cc1,21.1*,7.7,8.9,.,5.9,15.6*,3.1
CC(C)(C)c1nnc(SCC(=O)Nc2ccc(N3CCCCC3)cc2)n1N,-2.4,-17.2,.,.,.,.,.
Cn1c(C(=O)Nc2ccc3c(c2)OCCO3)cc2sccc21,1.9,-11.5,1.0,-6.8,0.4,.,.
CCOC(=O)N1CCN(S(=O)(=O)c2ccc(C(=O)NNc3nc4c(C)cc(C)cc4s3)cc2)CC1,30.7*,16.5,2.4,-2.4,8.2,18.9*,-2.1
COc1cc2c(cc1OC)CN(c1nc(CN3CCCCC3)nc3sc4c(c13)CCCC4)CC2,17.6*,6.3,11.8,-75.9,1.7,-1.9,-5.1
O=C(/C=C/c1cn(-c2ccccc2)nc1-c1ccccc1)Nc1ccc(C(=O)O)cc1,19.2*,12.5,27.4,12.2,9.5,9.2,4.0
Cc1cc(O)c(C(C)C)cc1N=Nc1ccccc1C(=O)O,3.9,-0.5,3.7,0.4,-2.1,.,.
SMILES,PP1 inh,ZTA DNA inh,HCV core dimer,NS3 helicase inh,EBNA-1 inh,PP1 confirm,PP5 counter
Cc1ccc(C)c(S(=O)(=O)N2CCC(c3nc4c(nnn4Cc4ccc5c(c4)OCCO5)c(=O)[nH]3)CC2)c1,23.6*,4.0,34.6,16.6,-5.5,21.8*,-0.1
COc1ccc(CN2C(=O)Cc3c2nc(N)c2c(N)nc(N4CCCCC4)c(C#N)c32)cc1,26.4*,8.8,56.5*,29.3,-8.3,34.1*,51.9*
Cc1cc(C)n(CCc2nc(-c3ccco3)cs2)n1,2.7,-3.4,12.4,12.4,4.6,.,.
COc1cc(C2C(C(=O)c3ccco3)=C(O)C(=O)N2c2cc(C)on2)cc(Br)c1O (stereo not given),-0.9,-13.1,0.2,14.8,-5.5,.,.
CCc1ccc(/C=C2/SC(=S)N(CCCC(=O)Nc3ccccc3C(=O)O)C2=O)cc1,5.8,-15.0,1.6,0.7,-4.5,.,.
CCc1ccccc1OCC(=O)Nc1nc(-c2cccnc2)cs1,44.8*,-3.7,4.0,-1.8,-3.9,44.0*,0.6
COc1ccc(-n2c3c(cc(C(=O)NNc4ccccc4C)c2=O)C(=O)CC(C)(C)C3)cc1,18.2*,4.8,-4.4,-1.5,-3.9,0.6,-3.2
COc1ccccc1N(C)S(=O)(=O)c1ccc(C(=O)N(C)Cc2ccc(Cl)s2)cc1,0.6,-5.9,.,.,.,.,.
CCOc1cc(/C=N/N=C(/N)c2nonc2N)cc(Br)c1OCc1ccc(Cl)cc1,17.9*,5.4,16.8,1.9,-0.4,15.2,-3.9
Cc1cc(C)cc(-n2cccc2/C=C2/C(=N)N3C(=NC2=O)SN=C3S(C)(=O)=O)c1,10.2,2.7,28.4,5.5,18.8,.,.
Cc1ccc(NC(=O)COC(=O)c2ccc3c(c2)NC(=O)C2CCCN32)cc1 (stereo not given),18.6*,2.3,27.2,0.4,-3.6,11.0,5.4
COC/C=C/C1=CC2=CC(=O)C(C)(OC(=O)c3cccs3)C(=O)C2=CO1 (stereo not given),4.1,2.8,42.1,.,1.1,.,.
CS(=O)(=O)c1cnc(-c2cccnc2)nc1N,-1.3,5.2,-1.2,1.6,-4.0,.,.
O=C(O)CCC(=O)NNc1nc2ccccc2nc1-c1ccccc1,-0.1,0.8,2.9,-5.8,10.3,.,.
O=C(Nc1cccc(O)c1)C(Cc1ccccc1)N1C(=O)c2cccc3cccc(c23)C1=O (stereo not given),18.6*,7.4,24.7,15.4,10.3,28.5*,1.0
CS(=O)(=O)Nc1ccc(C(=O)N2CC(=O)Nc3ccccc32)cc1,.,.,.,6.1,.,.,.
Cc1ccc(C(=O)Nc2nnc(Cc3ccccc3)s2)cc1,5.7,-12.9,-7.8,5.2,-13.8,.,.
Cc1cc(/C=N/n2cnnc2)c(C)n1-c1ccc(OCc2ccc(Cl)cc2)cc1,27.6*,1.1,12.8,-6.0,-0.6,26.4*,0.2
CCOC(=O)Cc1cc(=O)n2[nH]c(C)c(-c3ccc(OC)cc3)c2n1,13.1,4.6,-8.0,29.9,7.8,.,.
